# Published values pooled from the literature.
# Compare with care: the assays were run in different laboratories.
# Read-out: enzyme activity
# Mode: inhibitor
# CDK5 with p25: Cyclin-dependent kinase 5, with p25 (CDK5, Homo sapiens, UniProt Q00535)
# CDK5 with p35: Cyclin-dependent kinase 5, with p35 (CDK5, Homo sapiens, UniProt Q00535)
Compound,target,technique,concentration,time,remaining activity [%]
CC(C)(O)[C@H]1CC[C@H](Nc2ccc3ncc(-c4cccc(C(F)(F)F)c4)n3n2)CC1,CDK5 with p25,,1 µM,,92.2
O=C(Nc1cnn(-c2csc(C(=O)NC3COC3)c2)c1)Nc1ccccc1Cl,CDK5 with p25,,5 µM,,101
CCCOc1ccc(OC)c(F)c1C(=O)c1ccc(C(=O)N[C@@H]2CNC[C@H]2NC(=O)c2ccc3[nH]ncc3c2)cc1,CDK5 with p25,,0.1 µM,,112
CC(C)(C)c1nc2c(s1)c1nc(N)ncc1c1ccc(NS(=O)(=O)c3c(F)cccc3F)c(F)c12,CDK5 with p35,radiometric,1 µM,,77
Cc1sc(C(=O)NC2COC2)cc1-n1cc(NC(=O)Nc2c(F)cccc2Cl)cn1,CDK5 with p25,,10 µM,,97.6
COc1cc(Cl)c(C(=O)N[C@@H](CN[C@H]2CC[C@@H](N)CC2)Cc2ccc(C#N)cc2)cc1-c1ccc(CN[C@H](C)c2ccc(C)cc2)o1,CDK5 with p25,,1 µM,,102
O=C(Nc1cnn(-c2csc(C(=O)NC3COC3)c2)c1)Nc1c(F)cccc1Cl,CDK5 with p25,,5 µM,,88.2
CC[C@H](C)[C@H](NC(=O)[C@H](CCC(N)=O)NC(=O)[C@H](CC(C)C)NC(=O)[C@H](CCSC)NC(=O)[C@H](CCCCN)NC(=O)[C@H](CO)NC(=O)[C@H](CO)NC(=O)[C@H](CCSC)NC(=O)[C@H](CC(C)C)NC(=O)[C@H](CC(N)=O)NC(=O)[C@@H](NC(=O)[C@@H](NC(=O)[C@H](CO)NC(=O)[C@H](CC(C)C)NC(=O)[C@H](CS)NC(=O)[C@H](CCCNC(=N)N)NC(=O)[C@H](CC(=O)O)NC(=O)[C@H](Cc1c[nH]c2ccccc12)NC(=O)[C@H](Cc1ccccc1)NC(=O)[C@H](C)NC(=O)[C@H](CCC(=O)O)NC(=O)[C@@H](N)CCCCN)C(C)C)[C@@H](C)CC)C(=O)N[C@@H](CC(N)=O)C(=O)N[C@@H](C)C(=O)O,CDK5 with p25,radiometric,500 µM,20 min,28
CCN(CC)c1ccc(C2=NNC(=O)CC2C)cc1[N+](=O)[O-] (stereo not shown),CDK5 with p35,,10 µM,,109
Cc1cnc(NC2CCOCC2)nc1-n1cnc(C(=O)NC(CN)c2cc(F)cc(Cl)c2)c1 (stereo not shown),CDK5 with p35,radiometric,1 µM,,4
